Entries after “also recorded” stand apart in the source; their conditions may differ. Ends that are not written are not given here. * marks the point of attachment. Biotin = O=C1N[C@H]2[C@H](CS[C@H]2CCCCC(=O)*)N1
How the values were obtained:
[1] = tested on: purified mitochondria (ΔΨm); assay: ΔΨm dissipation in purified mitochondria, effect of inhibitors; type: biochemical, mouse; details: for protection against Vpr-induced inner MMP (in words): purified mitochondria, Fig. 6 B–E
[2] = Binding of FITC–Vpr52-96 to purified mitochondria; design: species or system mouse; details: for effect on binding of Vpr52-96 to purified mitochondria: 10 min preincubation with inhibitors, Fig. 7 B
[3] = biological target: T1, ANT (Rattus norvegicus, UniProt Q05962); assay: Plasmon resonance; type: binding; details: for binding affinity for ANT (in words): surface plasmon resonance, purified detergent-solubilized ANT; for sensorgram: increase of binding as a function of time: plasmon resonance, association and dissociation phase, Fig. 1 A
T1 sequence (Q05962 1-298): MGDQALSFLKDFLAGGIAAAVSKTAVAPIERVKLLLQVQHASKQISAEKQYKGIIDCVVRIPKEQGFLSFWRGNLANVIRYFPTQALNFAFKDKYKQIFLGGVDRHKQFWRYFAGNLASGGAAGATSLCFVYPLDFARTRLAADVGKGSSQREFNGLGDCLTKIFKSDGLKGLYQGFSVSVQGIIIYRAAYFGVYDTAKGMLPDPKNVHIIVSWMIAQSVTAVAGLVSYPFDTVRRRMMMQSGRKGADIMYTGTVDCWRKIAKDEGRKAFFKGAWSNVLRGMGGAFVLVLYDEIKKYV

[4] = tested on: ANT; details: ref 8 26 28 40; cited from earlier work
[5] = biological target: T1, ANT; assay: Planar lipid bilayers, single channel level, Vpr52-96 plus ANT; type: biochemical; details: +75 mV
Method in brief: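 Rat heart mitochondrial ANT, purified via subtilisin treatment, Triton X-100 solubilization, hydroxyapatite and SP column (0–1 M NaCl). Proteins held 30 min RT with 1 mM CaCl2, 40 μM atractyloside or control electrolyte, mixed with dried lipid (60 μg protein/mg lipid), detergent removed by beads. Tip-dip bilayers, symmetric 100 mM KCl, 2 mM MgCl2, 10 mM Hepes pH 7.4.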

[6] = tested on: VDAC; details: sucrose or cytochrome c, in vitro; ref 9 44; cited from earlier work
[7] = tested on: ANT proteoliposomes; assay: Pore-opening assay: 4-MUP release from ANT proteoliposomes; type: biochemical, rat; details: peptides 1 μM, 60 min, Atr 200 μM = 100%, Fig. 2 C
Method in brief: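 ANT purified from rat heart mitochondria, reconstituted into PC/cardiolipin liposomes, sonicated on ice with 1 mM 4-MUP/10 mM KCl, gel-filtered. Diluted in 10 mM Hepes, 125 mM saccharose pH 7.4, peptide 1 h RT; inhibitors added 30 min earlier. Alkaline phosphatase (0.5 mM MgCl2) 15 min 37°C, stopped at pH 10. 4-MU fluorescence 360/450 nm. Release = % of atractyloside response after untreated background subtraction; n = 3, SD.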

[8] = tested on: purified mitochondria (respiratory control); assay: Respiratory control; type: biochemical, mouse; details: 1 μM Vpr-derived peptides, 10 min
Method in brief: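 Clark-electrode oxygraphy at 37°C in 0.3 M mannitol, 10 mM KCl, 5 mM MgCl2, 1 mg/ml BSA, 10 mM KH2PO4, pH 7.4. Purified mitochondria were pretreated 10 min with 1 μM peptide; succinate oxidation was followed with sequential ADP, oligomycin and CCCP additions. Mean of three determinations.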

[9] = tested on: purified mitochondria, inner membrane; assay: Respirometry: NADH-dependent oxygen consumption; type: biochemical, mouse; details: Bcl-2 0.8 μM pretreated 10 min; other agents added; Fig. 5 A, 6 B
Method in brief: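 Oxygen uptake was recorded by Clark electrode at 37°C (mannitol/KCl/MgCl2/BSA/KH2PO4 medium, pH 7.4) after 2 mM NADH and 1 μM peptide, with rotenone added to test sensitivity; rates are in nmol O2/min/mg protein. For inhibitor tests, mitochondria were pretreated 10 min with 0.8 μM Bcl-2 or 10 μM BA before succinate plus CCCP or NADH. In the kinetics, 15 μM cytochrome c oxidation was followed in parallel, with 100% set by 2.5 mM laurylmaltoside.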

[10] = tested on: COS cells; assay: ΔΨm dissipation in microinjected COS cells; type: cell-based
Method in brief: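 COS cells grown in DMEM Glutamax with Hepes, antibiotics and 10% FCS on a premarked coverslip area (>200 cells per experiment). Cells were injected into the cytoplasm (200 hPa, 0.5 s) with PBS pH 7.2, recombinant human Bcl-2 (residues 1–218; 10 μM in the injection solution) or 2 μM König's polyanion.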

[11] = tested on: ANT proteoliposomes; assay: Binding of FITC-labeled Vpr52-96 to ANT proteoliposomes; design: species or system rat; details: FITC–Vpr52-96 (2 μM in Fig. 2 B); BA 50 μM; Bcl-2 800 nM preincubated (Fig. 8 B)
Method in brief: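 ANT was purified from rat heart mitochondria (Triton X-100 extraction, hydroxyapatite, then cation-exchange with a 0–1 M NaCl gradient) and reconstituted at 0.1 mg/ml into phosphatidylcholine/cardiolipin liposomes, then dialysed overnight at 4°C. Proteoliposomes were exposed 30 min to FITC-peptide in 125 mM sucrose/10 mM Hepes pH 7.4, ultracentrifuged (290,000 g, 45 min, 10°C) and read by flow cytometry. Inhibitors were preincubated and washed out; mean ± SD, n = 3.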

[12] = biological target: biotin–Vpr52-96 (synthetic peptide, COOH-terminal moiety of HIV-1 viral protein R) (HIV-1) (UniProt P69726); assay: SPR
[13] = tested on: Vpr52-96–ANT interaction; type: binding, rat; details: native purified ANT; Fig. 8 A; X ± SD, n = 3
[14] = tested on: isolated mitochondria; assay: Ultrastructure: swelling of isolated mitochondria; type: biochemical, mouse; details: Fig. 6 C
[15] = tested on: recombinant VDAC; assay: Plasmon resonance: binding to recombinant VDAC; details: control experiments, VDAC concentrations up to 10 μM
[16] = tested on: ANT; assay: Affinity purification of ANT by biotinylated Vpr52-96 and immunoblot; type: binding, mouse; details: Fig. 7 C

Question: Which “protection against Vpr-induced inner MMP (in words)” value [1] does the source give for cyclosporin A [CsA] here?
Answer: also inhibited the manifestations of inner MMP

Question: What about the “effect on binding of Vpr52-96 to purified mitochondria” value [2] of the same compound?
Answer: not affected

Question: With “biotin–Vpr52-96: NH2-terminally biotinylated Vpr52-96 (Biotin-DTWAGVEAIIRILQQLLFIHFRIGCRHSRIGVTRQRRARNGASRS)” as the compound, how does the “binding affinity for ANT (in words)” value [3] read?
Answer: affinity in the nanomolar range

Question: Which “binding affinity for ANT (in words)” value [3] does the source give for “biotin–Vpr52-96[R73,80A]: mutated biotin–Vpr52-96[R73,80A], immobilized on biosensor chip (Biotin-DTWAGVEAIIRILQQLLFIHFAIGCRHSAIGVTRQRRARNGASRS)” here?
Answer: to a far lesser extent

Question: For Bax: proapoptotic Bcl-2 family protein, which “effect on ANT pore formation” value [4] is on record?
Answer: cause ANT (which normally is a strictly specific ADP/ATP antiporter) to form a nonspecific pore

Question: What about the “conductance of Vpr52-96–ANT channels in presence of Bax” value ([5]; Vpr52-96 plus ANT plus Bax 0.4:1:0.3 nM, mean value) of the same compound?
Answer: 245 ± 2 pS

Question: And the “effect on permeabilization of VDAC-containing liposomes” value [6]?
Answer: enhanced by Bax

Question: Which “permeabilization of ANT proteoliposomes” value [7] does the source give for Vpr1-51: NH2-terminal moiety of Vpr here?
Answer: but not the NH2-terminal moiety of Vpr [Vpr1-51]

Question: What about the “effect on RC (in words)” value [8] of the same compound?
Answer: but not Vpr1-51

Question: With `Nc1ncnc2c1ncn2[C@@H]1O[C@H](COP(=O)(O)OP(=O)(O)O)[C@@H](O)[C@H]1O` [ADP, reference compound] as the compound, how does the “effect on Vpr-induced NADH-dependent oxygen consumption” value [9] read?
Answer: strongly inhibited the Vpr-dependent, NADH-stimulated oxygen consumption

Question: Which “vehicle-microinjected cells with complete ΔΨm dissipation” value ([10]; 1 μM Vpr52-96 (Fig. 6 A), 3 h, n = 3) does the source give for “Vpr: Vpr added extracellularly to intact cells; Fig. 6 A legend gives 1 μM Vpr52-96” here?
Answer: 61 ± 8%

Question: Which results are given for `CO[C@H](C/C=C\C=C\CC/C=C/C[C@H](C)/C=C/C(=C\C(=O)O)CC(=O)O)/C(C)=C\C=C(/C)C(=O)O` [BA, bongkrekic acid]?
Answer: effect on Vpr binding to ANT proteoliposomes [11]: inhibited; protection against Vpr-induced inner MMP (in words) [1]: also inhibited the manifestations of inner MMP; effect on binding of Vpr52-96 to purified mitochondria [2]: partially reduced; also recorded: reduces the binding of Vpr to mitochondria to some extent

Question: For `C=C(C)[C@H]1Cc2c(ccc3c2O[C@@H]2COc4cc(OC)c(OC)cc4[C@@H]2C3=O)O1` [rotenone, reference compound], which “effect on Vpr-induced NADH-dependent oxygen consumption” value [9] is on record?
Answer: fully sensitive to rotenone

Question: With “adenine nucleotide translocator (ANT) purified from rat heart mitochondria (from UniProt Q05962 1-298) (natural protein)” as the compound, how does the Kd [12] read?
Answer: 9.7 nM

Question: Which results are given for “Bcl-2: recombinant human Bcl-2 (amino acids 1–218)”?
Answer: effect on formation of Vpr52-96–induced channels in ANT-containing lipid bilayers ([5]; Vpr52-96 plus ANT plus Bcl-2 0.4:1:1 nM, Fig. 8 C): suppresses channel formation by the ANT–Vpr complex; also recorded: abolished the formation of Vpr52-96–induced channels; effect of Bcl-2 proteins on Vpr52-96 binding to soluble ANT [13]: reduces the ANT–Vpr interaction; also recorded: reduced Vpr52-96 binding to soluble; also recorded: inhibits binding of Vpr52-96 to ANT; effect on permeabilization of VDAC-containing liposomes [6]: inhibited by Bcl-2; effect on Vpr-induced NADH-dependent oxygen consumption [9]: inhibited the Vpr-mediated inner MMP to NADH; effect on Vpr binding to ANT proteoliposomes [11]: reduced; inhibition of Vpr-induced ΔΨm loss in purified mitochondria ([1]; Bcl-2 preincubation (0.8 μM), Fig. 6 D, E): ~70%; protection against Vpr-induced inner MMP (in words) [1]: protect mitochondria against Vpr-induced MMP; effect on binding of Vpr52-96 to purified mitochondria [2]: failed to impair the binding of Vpr52-96 to purified mitochondria; also recorded: not affected; inhibition of Vpr-induced matrix swelling ([14]; Bcl-2 preincubation): ~50%; effect on Vpr52-96-induced matrix swelling (in words) [14]: strongly reduced the Vpr52-96–induced matrix swelling; inhibition of Vpr-induced ΔΨm loss in intact cells ([10]; 10 μM recombinant human Bcl-2 microinjected, 1 μM Vpr52-96, 3 h): ≥ 95%; cells with ΔΨm reduction, inhibitor-injected ([10]; Bcl-2-injected (10 μM), 1 μM Vpr52-96, 3 h): Less than 5%

Question: For “Vpr52-96[R73A,80A] (Biotin-DTWAGVEAIIRILQQLLFIHFAIGCRHSAIGVTRQRRARNGASRS)”, which “sensorgram: increase of binding as a function of time” value [3] is on record?
Answer: Only the sensorgram of the interaction with Vpr52-96 exhibits an increase of binding

Question: What about the “specific binding to VDAC” value [15] of the same compound?
Answer: without any difference between Vpr52-96 and Vpr52-96[R73A, 80A] and without detectable saturation

Question: With `C=C1[C@@H]2CC[C@H]3[C@]4(C)C[C@H](O[C@@H]5O[C@H](CO)[C@@H](OS(=O)(=O)O)[C@H](OS(=O)(=O)O)[C@H]5OC(=O)CC(C)C)C[C@@H](C(=O)O)[C@H]4CC[C@]3(C2)[C@H]1O` [Atr, atractyloside, reference compound] as the compound, how does the “effect on ANT pore formation” value [4] read?
Answer: cause ANT (which normally is a strictly specific ADP/ATP antiporter) to form a nonspecific pore

Question: Which “effect on Vpr52-96-mediated purification of ANT, intact mitochondria” value ([16]; 5 μM biotinylated Vpr52-96, 30 min RT, lysed after incubation) does the source give for König's polyanion [PA10] here?
Answer: fully abolished

Question: What about the “effect on Vpr52-96-mediated purification of ANT, Triton-solubilized mitochondria” value ([16]; mitochondria lysed before incubation with 5 μM biotinylated Vpr52-96) of the same compound?
Answer: did not affect

Question: And the “protection against Vpr-induced inner MMP (in words)” value [1]?
Answer: also inhibited the manifestations of inner MMP

Question: And the “effect on binding of Vpr52-96 to purified mitochondria” value [2]?
Answer: completely abolished; also recorded: completely blocks the binding of Vpr52-96 to intact mitochondria

Question: And the “effect on Vpr action on intact cells (in words)” value ([10]; 2 μM PA10 microinjected, 1 μM Vpr52-96, 3 h)?
Answer: also inhibited the effect of Vpr52-96 on intact cells

Question: Which “binding of FITC-labeled Vpr52-96 to intact mitochondria” value ([2]; 0.5 μM FITC–Vpr52-96, Fig. 7 A) does the source give for “FITC-labeled Vpr52-96: FITC-labeled Vpr52-96 (DTWAGVEAIIRILQQLLFIHFRIGCRHSRIGVTRQRRARNGASRS; also: FITC label, position not given here)” here?
Answer: rapidly bound to intact mitochondria and then provoked ΔΨm loss

Question: Which “sensorgram: increase of binding as a function of time” value [3] does the source give for “HWWRAESDEARRCYNDPKCCDFVTNR [irrelevant control (Co.), reference compound]” here?
Answer: Only the sensorgram of the interaction with Vpr52-96 exhibits an increase of binding
